LMPTP block – LMPTP phosphatase inhibitors, primary screen, biochemical, fluorescence intensity, uHTS; Low molecular weight phosphotyrosine protein phosphatase (Homo sapiens), P24666; recombinant LMPTP-A, OMFP fluorogenic substrate; inhibition, % at 20 µM; 360,000 tested, 0.22% active;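 active = compounds that cut the enzyme signal by at least half of the control window in the single-dose screen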
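Test system – LMPTP-A enzyme · Amount – LMPTP-A at 0.625 nM final in the reaction · Buffer or medium – Bis-Tris pH 6.0, DTT, detergent · Reagent – OMFP 400 µM · Doses – single 20 µM dose · Schedule – reaction 50 min, room temperature, dark · Detection – fluorescence intensity of OMFP turnover product · Evaluation – percent inhibition versus substrate-only and uninhibited controls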
STEP block – STEP phosphatase inhibitors, primary screen, biochemical, fluorescence intensity, uHTS; recombinant STEP, OMFP fluorogenic substrate; 360,000 tested, 0.25% active; inhibition, % at 20 µM;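 active = inhibition at 20 µM, scaled per plate between control wells, above about 37%, limit read from the data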
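medium = Bis-Tris buffer pH 6.0, 2.5 mM DTT, 0.005% Tween 20 | test system = STEP (striatal-enriched tyrosine phosphatase) enzyme, cell-free | measure = normalized % inhibition | compound dosing = 20 µM, 1% DMSO | also added = 25 µM OMFP | schedule = reaction 20 min, ambient temperature | measured by = fluorescence read at 480 nm ex / 540 nm em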
DNMT1 block – human DNMT1 methyltransferase inhibitors, primary screen, biochemical, molecular beacon, fluorescence, HinP1I cleavage, uHTS | inhibition (reported as % activation of signal), % at 10 µM | DNA (cytosine-5)-methyltransferase 1 (Homo sapiens), P26358 | 360,000 tested, 0.83% active; in the data active = inhibition above about 50%
Target sequence (P26358 504-1616 limits assumed): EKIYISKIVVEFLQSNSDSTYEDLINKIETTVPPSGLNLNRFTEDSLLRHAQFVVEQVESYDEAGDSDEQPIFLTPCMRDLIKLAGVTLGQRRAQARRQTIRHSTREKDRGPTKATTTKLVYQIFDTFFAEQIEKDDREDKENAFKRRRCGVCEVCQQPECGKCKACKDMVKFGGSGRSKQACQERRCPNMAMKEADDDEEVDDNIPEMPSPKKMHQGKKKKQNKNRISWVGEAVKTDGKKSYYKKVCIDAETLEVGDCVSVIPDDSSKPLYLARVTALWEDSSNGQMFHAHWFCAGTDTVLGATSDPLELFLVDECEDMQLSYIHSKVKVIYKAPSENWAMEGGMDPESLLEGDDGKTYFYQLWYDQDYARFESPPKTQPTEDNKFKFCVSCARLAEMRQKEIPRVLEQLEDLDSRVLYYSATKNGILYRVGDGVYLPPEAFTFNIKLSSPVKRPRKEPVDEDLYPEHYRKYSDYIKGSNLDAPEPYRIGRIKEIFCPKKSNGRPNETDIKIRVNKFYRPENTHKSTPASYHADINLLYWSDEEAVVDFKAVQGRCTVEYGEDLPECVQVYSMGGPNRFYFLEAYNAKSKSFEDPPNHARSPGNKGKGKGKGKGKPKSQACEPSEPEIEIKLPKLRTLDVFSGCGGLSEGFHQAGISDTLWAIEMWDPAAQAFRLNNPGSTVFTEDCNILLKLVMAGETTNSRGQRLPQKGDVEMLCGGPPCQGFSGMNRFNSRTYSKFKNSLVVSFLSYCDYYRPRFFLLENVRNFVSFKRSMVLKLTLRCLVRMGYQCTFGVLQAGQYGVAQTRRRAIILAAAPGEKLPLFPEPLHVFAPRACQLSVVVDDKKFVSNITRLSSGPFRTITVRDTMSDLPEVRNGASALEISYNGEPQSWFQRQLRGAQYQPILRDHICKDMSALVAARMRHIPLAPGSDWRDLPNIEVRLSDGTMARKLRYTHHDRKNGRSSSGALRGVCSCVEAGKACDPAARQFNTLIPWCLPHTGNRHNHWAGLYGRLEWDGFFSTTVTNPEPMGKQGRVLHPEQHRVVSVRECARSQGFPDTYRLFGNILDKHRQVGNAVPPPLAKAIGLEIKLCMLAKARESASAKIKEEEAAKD
Scp-1 inhibitor – Scp-1 phosphatase inhibitors, primary screen, biochemical, colorimetric, uHTS; Recombinant Scp1, phosphopeptide, malachite green phosphate absorbance; inhibition, % at 20 µM; 340,000 tested, 0.88% active;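 active = inhibition above about 50% at 20 µM, limit read from the data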
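Times: enzyme reaction 45 min at room temperature, colour 5 min, stabilisation 30 min. Material: SCP-1 catalytic fragment, aa 76-261. Medium: Acidic Tris acetate buffer with magnesium and detergent. Signal: colorimetric free-phosphate detection, absorbance 630 nm. Read-out basis: % inhibition of SCP-1 phosphate liberation. Reagent: Phosphorylated 17-residue peptide substrate.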
SUMO1-SIM PPI – modulators of SUMO1 protein-protein interactions, primary screen, biochemical, uHTS. inhibition, % at 20 µM. AID 602429, 2012. 360,000 tested, 0.33% active. SUMO1 binding to a labelled peptide, TR-FRET, 1 h; in the data active = inhibition above about 37%
Rpn11 inh – Rpn11 (PSMD14) deubiquitinase inhibitors, primary screen, biochemical, fluorescence polarization, uHTS; human 26S proteasome, Ub4-pepOG fluorescence polarization; 20S core pre-blocked with epoxomicin; AID 588493, 2011; 360,000 tested, 0.59% active; inhibition, % at 20 µM;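 active = inhibition at 20 µM, scaled to each plate's controls, above about 33%, limit read from the data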
DNMT1 interf DR – spectral interference with molecular beacon fluorescence, dose response, artefact control for DNMT1 inhibitor project, biochemical, fluorescent molecular beacon | shares compounds with DNMT1 block | spectral interference counter-screen | IC50, µM | 200 tested, under 10 active | AID 602382, 2012; call rule not given here
DNMT1 confirm – DNMT1 methyltransferase inhibitor retest, confirmation, biochemical, molecular beacon, fluorescence, single concentration; shares compounds with DNMT1 block; AID 602385, 2012; DNMT1 molecular beacon HinP1I cleavage; 2,300 tested, 8% active; inhibition, % at 10 µM;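 active = average inhibition of at least 30% in the single-concentration confirmation test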
DNMT1 interf – counter-screen for DNMT1 inhibitors: spectral interference; AID 602387; DNMT1 molecular beacon spectral interference counterscreen, fluorescence 485/520; 2,300 tested, 1% active; activation (fluorescence interference), % at 10 µM; shares compounds with DNMT1 block;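 active = activation of at least 30% at 10 µM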;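 note: DNMT1 catalytic domain with a HinP1I cleavage step and a FAM/dabcyl DNA beacon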
Rpn11 inh conf – Rpn11 (PSMD14) deubiquitinase inhibitors, confirmation, biochemical, fluorescence polarization, single concentration; shares compounds with Rpn11 inh; purified human 26S proteasome, Ub4-pepOG fluorescence polarization; proteasome pretreated with epoxomicin; inhibition, % at 20 µM; 1,900 tested, 29% active
MMP-2 counter – MMP-2 enzyme inhibition, confirmation, counter-screen for RPN11 inhibitor project, biochemical, fluorescence, single concentration | recombinant MMP-2, FRET peptide cleavage fluorescence | shares compounds with Rpn11 inh | 1,900 tested, 4% active | inhibition, % at 20 µM;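 note: human MMP-2 activated beforehand with APMA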
Thrombin FP – bovine thrombin protease inhibition, confirmation, counter-screen for Rpn11 inhibitor project, biochemical, fluorescence polarization, single concentration | bovine thrombin cleavage of Ub4-pepOG | inhibition, % at 20 µM | shares compounds with Rpn11 inh | 1,900 tested, 13% active;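 active = mean inhibition at least 40% at 20 µM, or signal 3 deviations below plate average, so some actives read negative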
Large screens that a line does not name were inactive (follow-up assays come after a bar, where shown). In the library only some 2.3% were active in any assay of this set; here they are far more common. Cut-off read from the data, not from the text of the source, unless noted: active = inhibition above about 40%; inactive = the rest.

Cc1cc(/C=C2\C(=O)NC(=O)N(c3ccc(Cl)cc3)C2=O)c(C)n1-c1sc2c(c1C#N)CCCC2	DNMT1 block 79, SUMO1-SIM PPI 49, Rpn11 inh 50 | DNMT1 interf DR inactive | DNMT1 confirm 32 | DNMT1 interf inactive | Rpn11 inh conf inactive | MMP-2 counter inactive | Thrombin FP inactive
C=CCn1c(O)c(C=NCCN2CCOCC2)c(=O)[nH]c1=S	none
O=c1[nH]c(=O)n(Cc2ccco2)c(O)c1C=NCc1cccs1	none
C=CCN1C(=O)NC(=O)/C(=C/C=C/c2ccccc2)C1=O	none
C=C1C(=O)OC2CC(C)C3C=CC(=O)C3(C)C(O)C12 (configuration not stated)	none
O=C1NC(=O)N(Cc2ccccc2)C(=O)/C1=C\C=C\c1ccco1	Rpn11 inh 50 | Rpn11 inh conf inactive | MMP-2 counter inactive | Thrombin FP inactive
CC1(C)C(C(=O)N2CCN(c3ccc(Cl)cc3)CC2)C1(C)C	Rpn11 inh 49 | Rpn11 inh conf inactive | MMP-2 counter inactive | Thrombin FP inactive
COc1ccc(-n2c(/C=C/c3ccc(O)c(O)c3)nc3ccccc3c2=O)cc1	Rpn11 inh 120 | Rpn11 inh conf 72 | MMP-2 counter inactive | Thrombin FP 53
COC(=O)C1=C(c2ccc(C(C)=O)cc2)C[C@@H]2CC[C@H]1N2C(=O)NCCO	none
COC(=O)C1=C(c2ccc3ccccc3c2)C[C@@H]2CC[C@H]1N2C(=O)NC1CCCCC1	none
COc1ccc(N2C(=O)/C(=C/c3ccc(C)o3)C(=O)NC2=S)cc1	DNMT1 block 87, Rpn11 inh 71 | DNMT1 confirm inactive | DNMT1 interf inactive | Rpn11 inh conf 61 | MMP-2 counter 56 | Thrombin FP 63
COc1ccc(NC2=NC(C)(C)CS2)cc1	none
CCN(CC)c1ccc(N=Cc2c(O)n(-c3cc(OC)ccc3OC)c(=O)[nH]c2=O)cc1	Rpn11 inh 40 | Rpn11 inh conf 46 | MMP-2 counter inactive | Thrombin FP 42
COC(=O)C1=C(c2ccccc2OCc2ccccc2)C[C@@H]2CC[C@H]1N2C(=O)NCc1ccc(C(C)(C)C)cc1	none
O=C(CCCc1ccc(N(CCCl)CCCl)cc1)NCc1ccccc1	none (no result: Scp-1 inhibitor)
Cc1ccc(N2C(=O)NC(=O)/C(=C\c3cc(C)n(-c4ccc(C(=O)O)cc4)c3C)C2=O)cc1	none
O=C(N/N=C/c1c(O)n(CCC2=CCCCC2)c(=S)[nH]c1=O)c1ccccc1	Rpn11 inh 48 | Rpn11 inh conf 76 | MMP-2 counter inactive | Thrombin FP inactive
COc1ccc(Cn2c(N)c(C(=O)NCc3ccco3)c3nc4ccccc4nc32)cc1OC	DNMT1 block 87, SUMO1-SIM PPI 36, Rpn11 inh 46 | DNMT1 confirm inactive | DNMT1 interf inactive | Rpn11 inh conf inactive | MMP-2 counter inactive | Thrombin FP inactive
Cn1c(=O)c2c(nc(N/N=C/c3c(O)n(C4CCCCC4)c(=S)[nH]c3=O)n2C)n(C)c1=O	Rpn11 inh 42 | Rpn11 inh conf inactive | MMP-2 counter inactive | Thrombin FP inactive
CCCCC(=O)N/N=C/c1c(O)n(Cc2ccc(F)cc2)c(=O)[nH]c1=O	Rpn11 inh 50 | Rpn11 inh conf inactive | MMP-2 counter inactive | Thrombin FP inactive
CCOc1ccccc1-n1c(O)c(C=Nc2c(C)n(C)n(-c3ccccc3)c2=O)c(=O)[nH]c1=O	none
COc1ccc(OC)c(-n2c(O)c(C=Nc3c(C)n(C)n(-c4ccccc4)c3=O)c(=O)[nH]c2=S)c1	Rpn11 inh 66 | Rpn11 inh conf 41 | MMP-2 counter inactive | Thrombin FP inactive
CC(C)CCNC(=O)c1c(N)n(Cc2ccc3c(c2)OCO3)c2nc3ccccc3nc12	none
COc1cccc(C(c2nnnn2C(C)(C)C)N2CCC3(CC2)C(=O)NCN3c2ccccc2)c1OC (configuration not stated)	none (no result: Scp-1 inhibitor)
O=C1NC(=O)N(c2ccc(Cl)cc2)C(=O)/C1=C\c1ccc(Sc2nc3ccccc3[nH]2)o1	Rpn11 inh 52 | Rpn11 inh conf 74 | MMP-2 counter inactive | Thrombin FP 49
COCCCNC(=O)c1c(N)n(Cc2ccco2)c2nc3ccccc3nc12	none
Cc1cc(C=C2C(=O)N(C)C(=S)N(C)C2=O)c(C)n1C1CCCCC1	Rpn11 inh 50 | Rpn11 inh conf inactive | MMP-2 counter inactive | Thrombin FP inactive
CCC(C)N1CCN(C(=O)COc2ccc3ccccc3c2)CC1 (configuration not stated)	Rpn11 inh 79 | Rpn11 inh conf inactive | MMP-2 counter inactive | Thrombin FP inactive
COC(=O)C1=C(c2ccc(C(C)=O)cc2)C[C@@H]2CC[C@H]1N2C(=O)NCCCOC(C)C	none
